By Ki is commonly meant the dissociation constant of the complex between target and ligand, obtained from inhibition or displacement. The low end stands for higher affinity, the high end for lower affinity. By EC50 is commonly meant the concentration needed to bring the measured effect to its halfway point. A lower EC50 goes with greater potency. As usually defined, the inhibition is the share of the control response that was lost under treatment. Read a high inhibition as a strong effect. For orientation: IC50 means the concentration that gives 50% inhibition. As a reminder, the half-life is the time in which the quantity being followed falls by half. Low values mean rapid decline, high ones slow decline. The term clearance denotes the volume of plasma or blood freed of the substance per unit of time. Low values mean inefficient removal, high ones efficient removal. In general, bioavailability refers to the share of a dose that reaches the circulation, judged against a reference dose that is usually intravenous.

This note sets out measurements from ChEMBL document CHEMBL1138064, “Discovery of N-[(3R)-1-azabicyclo[2.2.2]oct-3-yl]furo[2,3-c]pyridine-5-carboxamide, an agonist of the alpha7 nicotinic acetylcholine receptor, for the potential treatment of cognitive deficits in schizophrenia: synthesis and structure--activity relationship” (J Med Chem, 2006).

Data set [1] concerns the target Neuronal acetylcholine receptor subunit alpha-7 (Rattus norvegicus, UniProt Q05941). Description: Displacement of [3H]MLA from alpha-7 nAChR in Sprague-Dawley rat brain homogenates. Type of data set: tissue-based. The essentials:
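Rat brain homogenate binding assay with [3H]MLA as radioligand. Values are the average of two or more experiments.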
(In general: Displacement assays read how much labelled ligand stays bound in the presence of the test substance.)

A short description of data set [2]: Activity at alpha7-5HT3 chimera expressed in SHEP1 cells by FLIPR assay. Type of data set: functional, cell-based. The conditions noted are these: Homo sapiens, SH-EP1. The gist of the method: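 Cell-based FLIPR functional assay in SH-EP1 cells expressing the α7-5HT3 chimera. Values are the average of at least five experiments for most compounds.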
Data set [3] can be described thus: Metabolic stability in Sprague-Dawley rat liver microsomes after 1 hr. Type of data set: ADME, Microsome. Particulars: read-out: Stability. The essentials: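 Rat liver microsomes incubated with compound, in vitro metabolism; read-out is percent of parent remaining at 1 h.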
A general note: Liver microsomes are a subcellular fraction often used to study metabolism.

The target in data set [4] is Serotonin 3 (5-HT3) receptor. Description: Binding affinity to 5HT3 receptor. Type of data set: protein-complex assay, Homo sapiens.
Data set [5] deals with T1, hERG (Homo sapiens, UniProt Q12809). Description: Inhibition of hERG expressed in HEK293 cells at 2 uM by patch clamp assay. Particulars: HEK293 cells that express hERG. Type of data set: toxicity, cell-based. The gist of the method: (§1)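 hERG current (IKr) in HEK cells recorded by patch clamp; compound applied at 2 and 20 µM; % block of current reported at each concentration.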

Data set [6] has as its target Neuronal acetylcholine receptor; alpha3/beta4 (Homo sapiens, UniProt P30926+P32297). Description: Inhibition of alpha-3-beta-4 nAChR expressed in SHSY5Y cells by FLIPR assay. Type of data set: functional, cell-based, SH-SY5Y. The essentials: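 FLIPR cell-based functional assay in SH-SY5Y cells, which carry α3β4-containing ganglion-type nAChRs; tested for agonist and antagonist activity; IC50 in µM.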

Data set [7] has as its target Serotonin 3 (5-HT3) receptor. Description: Activity at 5HT3 receptor expressed in SHEP1 cells by FLIPR assay. Type of data set: functional, cell-based, Homo sapiens. The essentials:
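Cell-based FLIPR functional assay in SH-EP1 cells expressing 5-HT3.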

Data set [8] concerns the target T1, hERG. In words: Inhibition of hERG expressed in HEK293 cells at 20 uM by patch clamp assay. Particulars: HEK293 cells that express hERG. Type of data set: toxicity, cell-based. The essentials:
as §1
(In general: The hERG channel carries a current that helps repolarise heart muscle cells.)

Data set [9] concerns the target Acetylcholine receptor; alpha1/beta1/delta/gamma (Homo sapiens, UniProt P02708+P07510+P11230+Q07001). In words: Inhibition of alpha-1-beta-1-gamma-delta nAChR expressed in TE671cells by FLIPR assay. Type of data set: functional, cell-based, TE-671. The essentials: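 Functional FLIPR read-out in TE671 cells expressing native muscle-type α1β1γδ nAChR, cell-based; tested for agonist and antagonist activity; IC50 in µM.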

A further data set deals with Cytochrome P450 2D6 (Homo sapiens, UniProt P10635). In words: Inhibition of CYP2D6. Type of data set: ADME.
Chain of Cytochrome P450 2D6 (P10635 whole entry): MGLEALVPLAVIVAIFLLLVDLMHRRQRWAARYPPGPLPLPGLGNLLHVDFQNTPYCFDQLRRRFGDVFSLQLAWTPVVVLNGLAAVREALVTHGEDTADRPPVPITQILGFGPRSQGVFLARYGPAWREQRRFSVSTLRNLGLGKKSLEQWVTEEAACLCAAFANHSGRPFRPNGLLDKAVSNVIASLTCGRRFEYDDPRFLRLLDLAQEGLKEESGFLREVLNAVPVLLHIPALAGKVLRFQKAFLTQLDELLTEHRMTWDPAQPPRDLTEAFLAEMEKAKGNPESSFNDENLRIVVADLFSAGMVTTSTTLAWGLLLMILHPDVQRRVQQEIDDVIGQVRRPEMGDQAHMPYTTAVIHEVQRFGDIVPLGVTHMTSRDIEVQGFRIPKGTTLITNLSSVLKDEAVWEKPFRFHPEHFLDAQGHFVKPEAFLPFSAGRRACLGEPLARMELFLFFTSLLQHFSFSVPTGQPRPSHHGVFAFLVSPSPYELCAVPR
Data set [10] can be described thus: Half life in Sprague-Dawley rat liver microsome. Type of data set: ADME. Particulars: liver microsomes.
Data set [11] addresses Neuronal acetylcholine receptor; alpha4/beta2 (Rattus norvegicus) (UniProt P09483+P12390). In words: Inhibition of [3H]cytisine binding to alpha4beta2 nAChR in rat brain homogenate at 1 uM. Type of data set: tissue-based. The essentials:
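Radioligand displacement in rat brain homogenate with [³H]cytisine as the α4β2 ligand; test compound at 1 µM; value reported as % block of binding.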

The nature of data set [12]: Clearance in rat constant infusion model. Type of data set: ADME, organism-based. The conditions noted are these: in vivo, iv. The gist of the method: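 Clearance determined in a rat constant infusion model.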
The nature of data set [13]: Oral bioavailability in rat constant infusion model. Type of data set: ADME, organism-based. The conditions noted are these: in vivo. The essentials:
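Rat clearance and oral bioavailability derived from a constant infusion model.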

The nature of data set [14]: Half life in human liver microsome. The conditions noted are these: liver microsomes. Type of data set: ADME.

Chain of Acetylcholine receptor; alpha1/beta1/delta/gamma (P02708 whole entry): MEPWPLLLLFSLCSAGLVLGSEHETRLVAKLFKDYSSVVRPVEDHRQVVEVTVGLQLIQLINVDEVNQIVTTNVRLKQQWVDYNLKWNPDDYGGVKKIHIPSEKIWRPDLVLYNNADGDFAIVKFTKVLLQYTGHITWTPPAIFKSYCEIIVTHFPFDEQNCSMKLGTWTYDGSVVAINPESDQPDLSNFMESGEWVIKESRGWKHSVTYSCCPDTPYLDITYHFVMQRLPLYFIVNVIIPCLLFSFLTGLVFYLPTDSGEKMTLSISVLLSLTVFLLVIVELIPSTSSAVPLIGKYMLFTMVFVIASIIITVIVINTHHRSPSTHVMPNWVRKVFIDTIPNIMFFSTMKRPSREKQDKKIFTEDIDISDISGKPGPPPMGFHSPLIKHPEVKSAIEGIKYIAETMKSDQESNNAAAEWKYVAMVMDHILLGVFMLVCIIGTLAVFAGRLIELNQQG
Chain of Acetylcholine receptor; alpha1/beta1/delta/gamma (P07510 whole entry): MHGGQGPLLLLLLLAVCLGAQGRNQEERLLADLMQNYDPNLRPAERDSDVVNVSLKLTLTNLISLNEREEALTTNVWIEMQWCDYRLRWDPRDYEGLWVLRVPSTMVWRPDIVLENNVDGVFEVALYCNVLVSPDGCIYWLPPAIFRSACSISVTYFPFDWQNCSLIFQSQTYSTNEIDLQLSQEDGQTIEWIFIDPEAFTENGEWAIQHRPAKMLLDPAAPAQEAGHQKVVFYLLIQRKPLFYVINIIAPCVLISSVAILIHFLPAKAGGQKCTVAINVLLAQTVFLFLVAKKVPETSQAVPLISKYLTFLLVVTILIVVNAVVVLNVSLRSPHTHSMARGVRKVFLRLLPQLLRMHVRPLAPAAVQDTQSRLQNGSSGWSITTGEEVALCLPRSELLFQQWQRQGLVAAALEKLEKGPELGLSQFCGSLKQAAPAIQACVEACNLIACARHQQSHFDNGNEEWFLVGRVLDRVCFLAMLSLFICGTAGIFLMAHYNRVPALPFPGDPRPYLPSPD
Chain of Acetylcholine receptor; alpha1/beta1/delta/gamma (P11230 whole entry): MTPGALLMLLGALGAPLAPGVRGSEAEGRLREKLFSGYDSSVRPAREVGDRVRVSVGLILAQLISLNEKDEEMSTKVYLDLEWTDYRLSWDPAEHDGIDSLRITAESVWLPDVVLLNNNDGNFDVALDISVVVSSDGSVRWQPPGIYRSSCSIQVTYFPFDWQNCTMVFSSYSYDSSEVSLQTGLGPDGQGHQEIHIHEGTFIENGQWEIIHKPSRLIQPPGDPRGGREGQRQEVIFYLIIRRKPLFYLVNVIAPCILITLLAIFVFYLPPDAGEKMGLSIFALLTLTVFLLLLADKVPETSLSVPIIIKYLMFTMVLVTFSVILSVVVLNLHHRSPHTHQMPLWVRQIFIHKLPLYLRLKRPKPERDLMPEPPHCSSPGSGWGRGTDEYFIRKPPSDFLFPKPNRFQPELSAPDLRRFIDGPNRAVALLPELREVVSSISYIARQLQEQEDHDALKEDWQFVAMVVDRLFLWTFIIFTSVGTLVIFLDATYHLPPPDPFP
Chain of Acetylcholine receptor; alpha1/beta1/delta/gamma (Q07001 whole entry): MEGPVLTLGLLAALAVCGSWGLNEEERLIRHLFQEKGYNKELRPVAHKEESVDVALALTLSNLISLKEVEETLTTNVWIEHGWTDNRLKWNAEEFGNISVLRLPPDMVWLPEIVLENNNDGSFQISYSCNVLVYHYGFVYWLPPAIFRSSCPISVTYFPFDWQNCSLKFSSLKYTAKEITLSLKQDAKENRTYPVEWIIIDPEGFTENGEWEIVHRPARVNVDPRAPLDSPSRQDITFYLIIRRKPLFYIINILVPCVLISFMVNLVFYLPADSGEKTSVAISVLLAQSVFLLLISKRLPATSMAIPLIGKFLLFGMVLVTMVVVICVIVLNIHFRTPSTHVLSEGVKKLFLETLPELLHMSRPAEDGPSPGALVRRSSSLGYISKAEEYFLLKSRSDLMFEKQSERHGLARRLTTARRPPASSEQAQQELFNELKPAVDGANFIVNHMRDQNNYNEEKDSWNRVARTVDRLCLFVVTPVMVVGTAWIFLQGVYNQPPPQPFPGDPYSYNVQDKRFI
Chain of Neuronal acetylcholine receptor; alpha3/beta4 (P30926 whole entry): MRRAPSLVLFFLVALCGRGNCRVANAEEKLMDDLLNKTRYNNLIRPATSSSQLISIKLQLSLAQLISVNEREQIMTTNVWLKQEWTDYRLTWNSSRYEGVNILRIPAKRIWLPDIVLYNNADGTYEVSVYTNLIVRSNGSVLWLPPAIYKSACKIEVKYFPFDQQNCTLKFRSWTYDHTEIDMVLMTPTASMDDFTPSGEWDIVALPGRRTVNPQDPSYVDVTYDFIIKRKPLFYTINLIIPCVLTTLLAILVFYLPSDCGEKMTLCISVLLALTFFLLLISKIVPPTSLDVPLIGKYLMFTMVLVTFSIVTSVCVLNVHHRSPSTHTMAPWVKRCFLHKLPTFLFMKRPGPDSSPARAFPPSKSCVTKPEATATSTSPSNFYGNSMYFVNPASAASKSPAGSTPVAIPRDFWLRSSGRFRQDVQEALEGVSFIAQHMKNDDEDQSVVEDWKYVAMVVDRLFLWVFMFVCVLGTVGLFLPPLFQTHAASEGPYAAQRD
Chain of Neuronal acetylcholine receptor; alpha3/beta4 (P32297 whole entry): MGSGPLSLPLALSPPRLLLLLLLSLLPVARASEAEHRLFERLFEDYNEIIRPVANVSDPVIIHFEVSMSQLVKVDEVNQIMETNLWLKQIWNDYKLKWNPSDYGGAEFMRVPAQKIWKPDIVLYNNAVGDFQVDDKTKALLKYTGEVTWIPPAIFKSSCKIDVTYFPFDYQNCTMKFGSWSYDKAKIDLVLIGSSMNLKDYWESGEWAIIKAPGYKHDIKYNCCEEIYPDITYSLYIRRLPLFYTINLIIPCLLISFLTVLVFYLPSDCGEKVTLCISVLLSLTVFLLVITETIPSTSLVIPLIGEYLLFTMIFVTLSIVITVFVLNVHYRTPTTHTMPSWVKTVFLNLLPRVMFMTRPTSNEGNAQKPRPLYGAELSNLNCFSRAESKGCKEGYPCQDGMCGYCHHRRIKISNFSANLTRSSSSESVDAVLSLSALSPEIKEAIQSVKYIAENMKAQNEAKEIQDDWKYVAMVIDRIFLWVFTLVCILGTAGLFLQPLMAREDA
Chain of Neuronal acetylcholine receptor subunit alpha-7 (Q05941 whole entry): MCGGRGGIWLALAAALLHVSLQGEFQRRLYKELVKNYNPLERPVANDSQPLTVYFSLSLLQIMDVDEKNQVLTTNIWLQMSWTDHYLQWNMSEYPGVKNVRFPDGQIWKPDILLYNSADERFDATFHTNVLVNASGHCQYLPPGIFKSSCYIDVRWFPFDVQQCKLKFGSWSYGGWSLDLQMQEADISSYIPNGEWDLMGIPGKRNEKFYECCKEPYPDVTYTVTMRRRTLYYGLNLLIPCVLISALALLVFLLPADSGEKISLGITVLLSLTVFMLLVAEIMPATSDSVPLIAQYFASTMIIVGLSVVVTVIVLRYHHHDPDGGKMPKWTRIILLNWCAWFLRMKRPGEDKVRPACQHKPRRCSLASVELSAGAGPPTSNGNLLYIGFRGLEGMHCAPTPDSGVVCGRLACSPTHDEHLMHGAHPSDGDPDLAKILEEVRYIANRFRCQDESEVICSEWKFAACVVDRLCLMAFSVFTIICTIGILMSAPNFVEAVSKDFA

`O=C(N[C@H]1CN2CCC1CC2)c1ccc2sccc2c1` gave a Ki in data set [1] of 6.9 nM. Also, in data set [2], the midpoint of the response, the EC50, lay at 55 nM. Besides, in data set [3], the remaining at 1 h was determined as 6%.
In data set [1], `O=C(N[C@H]1CN2CCC1CC2)c1cc2ccsc2cn1` had a Ki of 6.3 nM. For the same compound, in data set [2], the EC50 came to 100 nM. Moreover, the remaining at 1 h in data set [3] was determined as 7%.
On to `O=C(N[C@H]1CN2CCC1CC2)c1ccc2c(c1)CCN2`, for which, in data set [1], the Ki came to 83 nM. The compound also had an EC50 in [2] of 600 nM.
Compound `O=C(N[C@H]1CN2CCC1CC2)c1ccc2cc[nH]c2c1` yielded a concentration giving a half-maximal response (EC50) in data set [2] of 100 nM. In addition, in data set [3], the remaining at 1 h was 14%.
Take `O=C(N[C@H]1CN2CCC1CC2)c1cc2occc2cn1`: in [1], affinity was put at a Ki of 50 nM. Besides, the EC50 in data set [2] worked out at 374 nM. The remaining at 1 h in data set [3] is 40%.
Compound `O=C(N[C@H]1CN2CCC1CC2)c1ccc2ccoc2n1` registered an EC50 in [2] greater than 10000 nM.
With `O=C(N[C@H]1CN2CCC1CC2)c1cc2sccc2cn1`, the concentration giving a half-maximal response (EC50) in [2] is 81 nM. Besides, the remaining at 1 h in data set [3] was 7%.
For the compound `O=C(N[C@H]1CN2CCC1CC2)c1cnc2occc2c1`, the EC50 in data set [2] is greater than 10000 nM.
In data set [2], `O=C(N[C@H]1CN2CCC1CC2)c1cc2cc[nH]c2cn1` registered a concentration for a half-maximal effect (EC50) of 1170 nM. Further, in data set [3], the remaining at 1 h is 29%.
In data set [2], `O=C(N[C@H]1CN2CCC1CC2)c1ccc2[nH]ccc2c1` returned an EC50 of 550 nM.
As for `O=C(N[C@H]1CN2CCC1CC2)c1ccc2ccsc2c1`, the Ki in [1] was 2.1 nM; in [4] it was 174 nM; in data set [7], 188 nM. Besides, the inhibition at 2 µM against hERG [5] worked out at 13%. Moreover, the IC50 in data set [6] was 38 µM; in [9], greater than 100 µM. The compound also registered an EC50 in [2] of 48 nM. In addition, the remaining at 1 h in data set [3] was 29%. At hERG [8], this compound gave an inhibition at 20 µM of 65%.
Take `O=C(N[C@H]1CN2CCC1CC2)c1ccc2occc2c1`: the figures for the IC50 (on Cytochrome P450 2D6; in data set [6]; in data set [9]) were 3.6 µM, greater than 100 µM and greater than 100 µM, respectively. The inhibition constant Ki in [1] stood at 1.6 nM; in data set [4], 663 nM; in [7] it was 580 nM. Also, the half-life in [10] and in data set [14] was greater than 120 min each time. In addition, the inhibition in [11] is 5%. Moreover, testing at 2 µM against hERG [5] gave an inhibition of 2%. In [12], this compound yielded a clearance of 39 mL/min/kg. In [13], the bioavailability was 88%. This compound also returned an EC50 in data set [2] of 47 nM. For the same compound, the remaining at 1 h in data set [3] was 77%. The same compound showed an inhibition at 20 µM against hERG [8] of 33%.
`O=C(N[C@H]1CN2CCC1CC2)c1ccc2c(c1)CCO2`: the Ki in data set [1] was 15 nM. This compound also had an EC50 in data set [2] of 77 nM.
Take `O=C(N[C@H]1CN2CCC1CC2)c1ccc2ccoc2c1`: the IC50 was greater than 10 µM against Cytochrome P450 2D6, 81 µM in data set [6] and greater than 100 µM in data set [9]. In addition, the figures for the Ki in [1], in data set [4] and in [7] were 12.5 nM, 310 nM and 962 nM, respectively. On hERG [5], this compound returned an inhibition at 2 µM of 2%. The compound also had a clearance in data set [12] of 58 mL/min/kg. For the same compound, the bioavailability in data set [13] worked out at 76%. This compound showed a half-maximal effective concentration (EC50) in [2] of 86 nM. This compound also came in with a half-life in data set [14] greater than 120 min. For the same compound, the remaining at 1 h in data set [3] came out at 69%. Besides, the inhibition at 20 µM at hERG [8] worked out at 29%.
`O=C(N[C@H]1CN2CCC1CC2)c1ccc(Cl)cc1` [PNU-282987]: the IC50 is greater than 3 µM against Cytochrome P450 2D6, greater than 60 µM in data set [6] and greater than 60 µM in data set [9]. Also, the Ki in data set [1] turned out to be 24 nM; in data set [4], 1660 nM; in data set [7], 4540 nM. Also, the half-life in data set [10] and in [14] was greater than 120 min in each case. Besides, the inhibition in data set [11] was 14%. In addition, the inhibition at 2 µM on hERG [5] worked out at 11%. Besides, in [12], the clearance turned out to be 30 mL/min/kg. The compound further had a bioavailability in data set [13] of 74%. This compound also came in with an EC50 in [2] of 128 nM. Further, in data set [3], the remaining at 1 h was determined as 96%. Besides, the inhibition at 20 µM against hERG [8] is 57%.
